ChEMBL document CHEMBL4251567 (Eur J Med Chem, 2018)

Assays:
[1] = biological target: T1, Histone deacetylase (Homo sapiens) (UniProt Q13547+O15379+Q9UBN7+Q92769+Q9UQL6+Q8WUI4+Q9BY41+Q96DB2+P56524+Q9UKV0+Q969S8); experiment: Inhibition of HDAC in human HeLa-S3 cell lysates assessed as residual activity at 3 x 10^-6 M preincubated for 15 mins followed by HDAC-Glo substrate addition measured after 35 mins by […] relative to control; format: protein assay
[2] = biological target: Histone deacetylase 1 (Homo sapiens) (UniProt Q13547); experiment: Inhibition of HDAC1 in human HeLa-S3 cell lysates assessed as remaining activity at 2 x 10^-6 M preincubated for 15 mins followed by HDAC-Glo substrate addition […] relative to control
[3] = biological target: Histone deacetylase 2 (Homo sapiens) (UniProt Q92769); experiment: Inhibition of HDAC2 in human HeLa-S3 cell lysates assessed as remaining activity at 1 x 10^-6 M preincubated for 15 mins followed by HDAC-Glo substrate addition measured after 30 to 40 mins by […] relative to control
How it was run: (§1)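 Same antibody-capture format as the other class I isoforms. HeLa-S3 lysate added at 100 μg/mL for HDAC1 and HDAC2, 1 h at 4 °C, then washed. Inhibitor in DMSO preincubated 15 min at RT; HDAC-Glo reagent added and luminescence read after 30-40 min. Concentrations are final. Signal corrected against a well without antibody; activity expressed as % of DMSO control.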

[4] = biological target: Histone deacetylase 3 (Homo sapiens) (UniProt O15379); experiment: Inhibition of HDAC3 in human HeLa-S3 cell lysates assessed as remaining activity at 8 x 10^-6 M preincubated for 15 mins followed by HDAC-Glo substrate addition measured after 30 to 40 mins by […] relative to control
How it was run: (§2)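 Antibody-capture (ELISA-type) assay: HDAC antibody coated in carbonate/bicarbonate buffer pH 9.4, wells blocked with 5% milk in TBST. HeLa-S3 lysate added at 1 mg/mL for HDAC3, 1 h at 4 °C, then washed. Inhibitor in DMSO preincubated 15 min at RT in HDAC-Glo buffer. HDAC-Glo reagent added, luminescence read after 30-40 min. Concentrations are final. Background = no-antibody well; activity given as % of DMSO control.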

[5] = biological target: Histone deacetylase 3 (Homo sapiens) (UniProt O15379); experiment: Inhibition of HDAC3 in human HeLa-S3 cell lysates assessed as remaining activity at 4 x 10^-6 M preincubated for 15 mins followed by HDAC-Glo substrate addition measured after 30 to 40 mins by fluorimetric method relative to control; how it was run: as §2
[6] = biological target: Histone deacetylase 3 (Homo sapiens) (UniProt O15379); experiment: Inhibition of HDAC3 in human HeLa-S3 cell lysates assessed as remaining activity at 2 x 10^-6 M preincubated for 15 mins followed by HDAC-Glo substrate addition measured after 30 to 40 mins by […] relative to control; how it was run: as §2
[7] = biological target: T2, Histone deacetylase 8 (Homo sapiens) (UniProt Q9BY41); experiment: Inhibition of human recombinant full-length C-terminal His-tagged HDAC8 expressed in baculovirus infected Sf9 insect cell assessed as remaining activity at 4 x 10^-7 M preincubated for 15 mins followed by HDAC-Glo substrate addition measured after 30 mins by fluorimetric method rel;ative to control
T2 sequence (whole entry): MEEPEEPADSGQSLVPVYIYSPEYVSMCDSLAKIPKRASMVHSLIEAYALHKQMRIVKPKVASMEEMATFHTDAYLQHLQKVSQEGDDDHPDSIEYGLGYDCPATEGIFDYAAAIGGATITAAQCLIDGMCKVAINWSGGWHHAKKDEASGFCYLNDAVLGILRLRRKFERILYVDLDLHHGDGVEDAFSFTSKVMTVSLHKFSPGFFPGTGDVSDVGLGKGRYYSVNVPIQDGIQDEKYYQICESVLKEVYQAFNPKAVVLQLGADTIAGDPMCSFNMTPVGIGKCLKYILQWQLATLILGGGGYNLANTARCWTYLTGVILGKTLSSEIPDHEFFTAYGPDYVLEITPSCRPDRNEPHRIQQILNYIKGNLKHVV
How it was run: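 Recombinant HDAC8 (75 ng) preincubated 15 min at RT with inhibitor in DMSO in HDAC-Glo buffer. HDAC-Glo reagent added and luminescence read 30 min later. Background taken from a reaction without enzyme; activity as % of DMSO control.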

[8] = biological target: T1, Histone deacetylase (Homo sapiens); experiment: Inhibition of HDAC in human HeLa-S3 cell lysates assessed as residual activity at 2 x 10^-4 M preincubated for 15 mins followed by HDAC-Glo substrate addition measured after 35 mins by fluorimetric method relative to control; format: protein assay
How it was run: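 Lysate (1 μg total protein) in HDAC-Glo buffer was preincubated with inhibitor in DMSO for 15 min at room temperature. HDAC-Glo substrate/developer reagent was added and luminescence read after 35 min. Concentrations are final. Signal corrected for a no-lysate blank; % of DMSO control.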

[9] = biological target: T1, Histone deacetylase (Homo sapiens); experiment: Inhibition of HDAC in human HeLa-S3 cell lysates assessed as residual activity at 1 x 10^-4 M preincubated for 15 mins followed by HDAC-Glo substrate addition measured after 35 mins by […] relative to control; format: protein assay
[10] = biological target: T1, Histone deacetylase (Homo sapiens); experiment: Inhibition of HDAC in human HeLa-S3 cell lysates assessed as residual activity at 2.5 x 10^-5 M preincubated for 15 mins followed by HDAC-Glo substrate addition measured after 35 mins by […] relative to control; format: protein assay
[11] = test system: U-937; experiment: Cytotoxicity against human U937 cells assessed as decrease in cell viability after 44 hrs by MTT assay; format: functional, cell-based; conditions: Homo sapiens, U-937, 44 h
[12] = test system: U-937; experiment: Cytotoxicity against human U937 cells assessed as cell viability at 6.4 x 10^-5 M after 44 hrs by MTT assay relative to control; format: functional; conditions: U-937, 44 h, read-out: Activity
[13] = test system: U-937; experiment: Cytotoxicity against human U937 cells assessed as cell viability at 3.2 x 10^-5 M after 44 hrs by MTT assay relative to control; format: functional; conditions: U-937, 44 h, read-out: Activity
[14] = test system: U-937; experiment: Cytotoxicity against human U937 cells assessed as cell viability at 1.6 x 10^-5 M after 44 hrs by MTT assay relative to control; format: functional; conditions: U-937, 44 h, read-out: Activity
[15] = test system: U-937; experiment: Cytotoxicity against human U937 cells assessed as cell viability at 8 x 10^-6 M after 44 hrs by MTT assay relative to control; format: functional; conditions: U-937, 44 h, read-out: Activity
[16] = test system: U-937; experiment: Cytotoxicity against human U937 cells assessed as cell viability at 4 x 10^-6 M after 44 hrs by MTT assay relative to control; format: functional; conditions: U-937, 44 h, read-out: Activity
[17] = test system: U-937; experiment: Cytotoxicity against human U937 cells assessed as cell viability at 2 x 10^-6 M after 44 hrs by MTT assay relative to control; format: functional; conditions: U-937, 44 h, read-out: Activity
[18] = test system: Jurkat; experiment: Cytotoxicity against human Jurkat cells assessed as cell viability at 1 uM after 44 hrs by MTT assay relative to control; format: functional; conditions: read-out: Activity
[19] = test system: Jurkat; experiment: Cytotoxicity against human Jurkat cells assessed as cell viability at 10 uM after 44 hrs by MTT assay relative to control; format: functional; conditions: read-out: Activity
[20] = biological target: Histone deacetylase 2 (Homo sapiens) (UniProt Q92769); experiment: Inhibition of HDAC2 in human HeLa-S3 cell lysates assessed as remaining activity at 1.25 uM preincubated for 15 mins followed by HDAC-Glo substrate addition measured after 30 to 40 mins by […] relative to control; how it was run: as §1

Chain of Histone deacetylase 3 (Homo sapiens) (O15379 whole entry): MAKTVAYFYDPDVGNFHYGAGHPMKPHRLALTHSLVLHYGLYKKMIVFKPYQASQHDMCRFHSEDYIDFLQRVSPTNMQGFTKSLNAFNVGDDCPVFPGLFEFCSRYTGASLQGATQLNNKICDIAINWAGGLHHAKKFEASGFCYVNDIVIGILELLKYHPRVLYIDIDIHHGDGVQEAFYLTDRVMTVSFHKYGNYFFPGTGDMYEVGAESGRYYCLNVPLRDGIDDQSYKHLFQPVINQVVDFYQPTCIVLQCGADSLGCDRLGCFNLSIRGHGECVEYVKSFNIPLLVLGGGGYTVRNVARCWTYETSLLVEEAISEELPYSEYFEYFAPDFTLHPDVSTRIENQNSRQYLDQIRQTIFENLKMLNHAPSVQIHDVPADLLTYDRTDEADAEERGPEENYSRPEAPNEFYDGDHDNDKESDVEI
Chain of Histone deacetylase 2 (Homo sapiens) (Q92769 whole entry, canonical isoform): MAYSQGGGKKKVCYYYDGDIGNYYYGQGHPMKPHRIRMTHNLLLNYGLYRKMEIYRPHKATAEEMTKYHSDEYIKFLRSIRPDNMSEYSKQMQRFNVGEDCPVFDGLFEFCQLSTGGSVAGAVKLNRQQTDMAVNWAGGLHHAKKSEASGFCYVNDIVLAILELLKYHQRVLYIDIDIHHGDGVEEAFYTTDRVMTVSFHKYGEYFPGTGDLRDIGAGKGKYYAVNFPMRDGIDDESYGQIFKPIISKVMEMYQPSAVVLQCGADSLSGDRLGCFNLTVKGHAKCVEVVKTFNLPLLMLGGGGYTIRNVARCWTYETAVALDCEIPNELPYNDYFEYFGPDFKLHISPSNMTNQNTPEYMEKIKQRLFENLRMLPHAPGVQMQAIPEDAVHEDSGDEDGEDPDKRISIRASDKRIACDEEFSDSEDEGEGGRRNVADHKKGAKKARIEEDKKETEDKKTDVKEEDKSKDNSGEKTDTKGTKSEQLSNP
Chain of Histone deacetylase 1 (Homo sapiens) (Q13547 whole entry): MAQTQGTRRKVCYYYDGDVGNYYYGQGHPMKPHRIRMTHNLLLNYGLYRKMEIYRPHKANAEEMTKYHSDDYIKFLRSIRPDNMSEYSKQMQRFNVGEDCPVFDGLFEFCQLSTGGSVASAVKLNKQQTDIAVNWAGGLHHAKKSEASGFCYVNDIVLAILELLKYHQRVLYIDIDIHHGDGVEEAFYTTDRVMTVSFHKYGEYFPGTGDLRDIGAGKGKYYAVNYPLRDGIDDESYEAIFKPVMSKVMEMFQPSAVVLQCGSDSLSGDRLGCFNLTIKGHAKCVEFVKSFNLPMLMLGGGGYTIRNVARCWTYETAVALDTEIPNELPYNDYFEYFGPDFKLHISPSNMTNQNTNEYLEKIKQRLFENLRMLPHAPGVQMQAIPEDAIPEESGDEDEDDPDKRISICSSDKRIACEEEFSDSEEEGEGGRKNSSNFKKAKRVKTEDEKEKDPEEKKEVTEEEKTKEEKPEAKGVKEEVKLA

**Q.** Which Activity [1] does the source give for `CCC(CCCC(=O)Nc1ccccc1)CCC(=O)NO` (stereo not drawn) here?
**A.** 92%

**Q.** What about the Activity [2] of the same compound?
**A.** 68%

**Q.** And the Activity [3]?
**A.** 86%

**Q.** And the Activity [4]?
**A.** 52%

**Q.** And the Activity [5]?
**A.** 64%

**Q.** What about the Activity [6] of the same compound?
**A.** 71%

**Q.** And the Activity [7]?
**A.** 25%

**Q.** What does the source list for `O=C(CCC(CCCC(=O)Nc1ccccc1)Cc1ccccc1)NO` (racemic)?
**A.** Activity [8]: 19%; Activity [9]: 35%; Activity [10]: 74%; EC50 [11]: 28 µM; viability at 64 µM [12]: 26%; viability at 32 µM [13]: 49%; viability at 16 µM [14]: 69%; viability at 8 µM [15]: 80%; viability at 4 µM [16]: 74%; viability at 2 µM [17]: 80%; viability at 1 µM [18]: 89%; viability at 10 µM [19]: 97%

**Q.** Which Activity [8] does the source give for `CCCCCCC(CCCC(=O)Nc1ccccc1)CCC(=O)NO` (stereo not drawn) here?
**A.** 21%

**Q.** And the Activity [9]?
**A.** 35%

**Q.** What about the Activity [10] of the same compound?
**A.** 73%

**Q.** And the Activity [20]?
**A.** 101%

**Q.** What about the EC50 [11] of the same compound?
**A.** 16 µM

**Q.** What about the viability at 64 µM [12] of the same compound?
**A.** 24%

**Q.** And the viability at 32 µM [13]?
**A.** 28%

**Q.** And the viability at 16 µM [14]?
**A.** 37%

**Q.** And the viability at 8 µM [15]?
**A.** 102%

**Q.** What about the viability at 4 µM [16] of the same compound?
**A.** 108%

**Q.** What about the viability at 2 µM [17] of the same compound?
**A.** 106%

**Q.** And the viability at 1 µM [18]?
**A.** 69%

**Q.** What about the viability at 10 µM [19] of the same compound?
**A.** 39%

**Q.** With `O=C(CC[C@H](CCCC(=O)Nc1ccccc1)Cc1ccccc1)NO` as the compound, how does the Activity [7] read?
**A.** 28%
